Measurements: paper PMC6977399 (Clinical Pharmacology and Therapeutics, 2019)

What was measured:
OATP1B1 = molecular target: T1, OATP1B1 (Homo sapiens, UniProt Q9Y6L6); experiment: Inhibition of OATP1B1-mediated E217ßG uptake in HEK293 cells; assay type: in vitro ADME
T1 sequence (Q9Y6L6 1-691): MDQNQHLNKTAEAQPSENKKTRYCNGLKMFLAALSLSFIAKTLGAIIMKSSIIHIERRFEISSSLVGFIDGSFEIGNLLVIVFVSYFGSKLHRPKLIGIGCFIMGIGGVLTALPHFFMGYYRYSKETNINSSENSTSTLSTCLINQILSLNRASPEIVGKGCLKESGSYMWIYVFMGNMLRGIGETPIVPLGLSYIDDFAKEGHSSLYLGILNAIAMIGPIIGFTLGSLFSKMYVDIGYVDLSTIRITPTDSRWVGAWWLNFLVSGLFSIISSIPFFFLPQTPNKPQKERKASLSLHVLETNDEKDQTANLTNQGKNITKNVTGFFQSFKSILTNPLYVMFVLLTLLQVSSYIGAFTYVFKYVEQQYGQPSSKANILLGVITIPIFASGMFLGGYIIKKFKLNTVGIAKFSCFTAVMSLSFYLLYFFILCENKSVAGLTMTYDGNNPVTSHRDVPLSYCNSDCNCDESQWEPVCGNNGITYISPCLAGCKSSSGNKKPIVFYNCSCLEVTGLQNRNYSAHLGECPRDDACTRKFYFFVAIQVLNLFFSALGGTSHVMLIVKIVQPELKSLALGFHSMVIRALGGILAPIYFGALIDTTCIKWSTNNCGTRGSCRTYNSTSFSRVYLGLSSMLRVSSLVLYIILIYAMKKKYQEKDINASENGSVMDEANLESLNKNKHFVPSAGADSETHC

CYP2B6 = molecular target: T2, CYP2B6 (Homo sapiens, UniProt P20813); experiment: CYP inhibition in human liver microsomes; assay type: in vitro ADME; conditions: up to 50 μM
T2 sequence (P20813 1-491): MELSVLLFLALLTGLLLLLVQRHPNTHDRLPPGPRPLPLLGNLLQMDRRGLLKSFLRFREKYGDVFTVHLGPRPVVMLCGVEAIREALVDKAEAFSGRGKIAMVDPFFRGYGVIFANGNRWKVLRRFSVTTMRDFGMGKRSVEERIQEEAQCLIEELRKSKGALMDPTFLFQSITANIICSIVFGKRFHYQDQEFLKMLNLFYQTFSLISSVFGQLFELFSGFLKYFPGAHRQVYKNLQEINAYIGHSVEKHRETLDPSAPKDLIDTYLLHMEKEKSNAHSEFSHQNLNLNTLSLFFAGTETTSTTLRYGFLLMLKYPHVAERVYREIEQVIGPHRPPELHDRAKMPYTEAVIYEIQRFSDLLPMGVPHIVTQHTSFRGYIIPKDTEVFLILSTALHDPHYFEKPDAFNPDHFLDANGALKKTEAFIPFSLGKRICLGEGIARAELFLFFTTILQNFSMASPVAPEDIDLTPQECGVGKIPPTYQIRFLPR
How it was run: (§1)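 Reversible inhibition: test compound pre-incubated 10 min at 37°C with pooled human liver microsomes plus an isoform-selective probe substrate. Reaction started with NADPH (1.3 mM), then quenched with 3% formic acid in acetonitrile containing internal standard. CYP-specific metabolite formation measured by LC-MS/MS. Activity expressed as % control = (peak area ratio with compound / without compound) × 100.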

Bruton's tyrosine kinase = conditions: phase I studies; cited from earlier work
CYP2C8 = molecular target: T3, CYP2C8 (Homo sapiens, UniProt P10632); experiment: CYP inhibition in human liver microsomes; assay type: in vitro ADME; conditions: up to 50 μM
T3 sequence (P10632 1-490): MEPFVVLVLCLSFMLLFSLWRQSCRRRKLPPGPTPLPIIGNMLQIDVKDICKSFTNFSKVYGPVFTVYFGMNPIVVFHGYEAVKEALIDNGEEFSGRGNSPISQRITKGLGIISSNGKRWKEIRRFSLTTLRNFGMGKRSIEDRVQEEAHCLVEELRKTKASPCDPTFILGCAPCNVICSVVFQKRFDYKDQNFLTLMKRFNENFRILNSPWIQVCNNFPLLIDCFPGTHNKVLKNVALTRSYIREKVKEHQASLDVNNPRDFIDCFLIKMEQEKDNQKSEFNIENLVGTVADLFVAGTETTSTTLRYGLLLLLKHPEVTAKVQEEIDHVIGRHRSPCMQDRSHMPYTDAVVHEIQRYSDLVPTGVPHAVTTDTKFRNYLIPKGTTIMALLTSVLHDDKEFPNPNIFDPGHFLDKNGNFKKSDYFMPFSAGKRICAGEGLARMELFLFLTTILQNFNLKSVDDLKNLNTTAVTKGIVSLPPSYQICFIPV
How it was run: as §1

CYP2C9 = CYP2C9 (Homo sapiens, UniProt P11712); experiment: CYP inhibition in human liver microsomes; assay type: in vitro ADME; conditions: up to 50 μM
How it was run: as §1

CYP2C9, sequence (P11712 whole entry): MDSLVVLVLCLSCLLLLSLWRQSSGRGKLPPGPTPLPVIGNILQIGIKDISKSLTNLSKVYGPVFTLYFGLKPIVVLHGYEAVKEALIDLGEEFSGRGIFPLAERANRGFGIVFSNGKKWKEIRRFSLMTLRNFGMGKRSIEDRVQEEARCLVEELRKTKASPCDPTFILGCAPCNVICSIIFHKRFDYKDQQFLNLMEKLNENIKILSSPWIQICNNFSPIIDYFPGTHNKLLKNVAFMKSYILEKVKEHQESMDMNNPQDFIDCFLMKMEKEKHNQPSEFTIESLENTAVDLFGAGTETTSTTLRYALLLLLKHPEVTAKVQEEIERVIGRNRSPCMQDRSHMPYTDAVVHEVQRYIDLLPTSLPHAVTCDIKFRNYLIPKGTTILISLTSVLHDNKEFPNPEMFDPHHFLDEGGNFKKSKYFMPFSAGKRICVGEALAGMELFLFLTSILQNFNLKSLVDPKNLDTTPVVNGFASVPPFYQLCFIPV

C[C@H]1CN(C2COC2)CCN1c1ccc(Nc2cc(-c3ccnc(N4CCn5c(cc6c5CC(C)(C)C6)C4=O)c3CO)cn(C)c2=O)nc1 [fenebrutinib]
IC50 (OATP1B1): 19.7 µM | inhibition at 30 μM (OATP1B1; human, HEK293 cells stably expressing human OATP1B1, pH 7.4, probe E217ßG (1 μM)): 62.8% | reversible or time-dependent inhibition of CYP2B6 (CYP2B6): No reversible or time‐dependent inhibition | plasma concentration showing target engagement (Bruton's tyrosine kinase): 100 nM | reversible or time-dependent inhibition of CYP2C8 (CYP2C8): No reversible or time‐dependent inhibition | reversible or time-dependent inhibition of CYP2C9 (CYP2C9): No reversible or time‐dependent inhibition
